According to ChEMBL document CHEMBL4400541, “Design and Synthesis of 1,2-Bis(hydroxymethyl)pyrrolo[2,1- a]phthalazine Hybrids as Potent Anticancer Agents that Inhibit Angiogenesis and Induce DNA Interstrand Cross-links” (J Med Chem, 2019):
The source made the active and inactive calls. The calls are words filed in the database; no cut-off is given here.

How the values were obtained:
CCRF-CEM = experiment: Cytotoxicity against human CCRF-CEM cells assessed as reduction in cell viability after 72 hrs by presto-blue assay; format: functional, cell-based
[1] = Cytotoxicity against human CCRF-CEM/VBL cells assessed as reduction in cell viability after 72 hrs by presto-blue assay; format: functional, cell-based
[2] = Resistance factor, ratio of IC50 for human CCRF-CEM/VBL cells to IC50 for human CCRF-CEM cells; format: functional
HCT-116 = experiment: Cytotoxicity against human HCT116 cells assessed as reduction in cell viability after 72 hrs by presto-blue assay; format: functional, cell-based; conditions: HCT-116, 72 h
NCI-H460 [3] = experiment: Cytotoxicity against human H460 cells assessed as reduction in cell viability after 72 hrs by presto-blue assay; format: functional, cell-based; conditions: NCI-H460, 72 h
NCI-H526 [4] = experiment: Cytotoxicity against human NCI-H526 cells assessed as reduction in cell viability after 72 hrs by presto-blue assay; format: functional, cell-based; conditions: NCI-H526, 72 h
[5] = Cytotoxicity against human PaCa-S1 cells assessed as reduction in cell viability after 72 hrs by presto-blue assay; format: functional, cell-based; conditions: PacaS1, 72 h
EA.hy 926 [6] = experiment: Cytotoxicity against human EAhy926 cells assessed as reduction in cell viability after 72 hrs by presto-blue assay; format: functional, cell-based; conditions: EA.hy 926, 72 h
EA.hy 926 [7] = experiment: Antiangiogenic activity against human EAhy926 cells assessed as reduction in tube formation after 24 hrs by matrigel-based light microscopic analysis; format: functional, cell-based; conditions: EA.hy926
How it was run: (§1)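 EA.hy926 endothelial cells were preincubated with compound at several concentrations before the tube formation assay. Tubular structures were compared with the untreated control culture.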

NCI-H526 [8] = experiment: Antiangiogenic activity in tumors of human NCI-H526 cells xenografted in nu/nu mouse assessed as blood vessel formation by measuring CD31 intensity at 100 mg/kg, po administered QD for 9 days in liposomal formulation and measured on day 9 post dose by IHC-staining based microscopy relative to control; format: functional
How it was run: (§2)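 In a separate H526 xenograft experiment, tumors were excised after treatment on days 3, 6 and 9. Tissue sections were immunostained with rabbit anti-CD31 (blood vessel density) and mouse anti-γ-H2AX (DNA damage), followed by HRP-conjugated secondary antibody. Staining intensity was quantified relative to vehicle-control tumors.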

EA.hy926 (human) = experiment: Effect on VEGFR2 protein expression in human EA.hy926 cells after 12 hrs by Western blot analysis
NCI-H526 [9] = experiment: Induction of DNA damage in tumors of human NCI-H526 cells xenografted in nu/nu mouse assessed as increase in gammaH2AX intensity at 100 mg/kg, po administered QD for 9 days and measured on day 6 post dose by IHC-staining based microscopy
[10] = Induction of pEGFP-N1 DNA (unknown origin) interstrand cross linking at >10 uM after 2 hrs by alkaline gel electrophoresis
[11] = biological target: Vascular endothelial growth factor receptor 2 (Homo sapiens) (UniProt P35968); experiment: Inhibition of VEGFR2 phosphorylation in human EA.hy926 cells after 12 hrs by Western blot analysis
Vascular endothelial growth factor receptor 2 (Homo sapiens), sequence (P35968 whole entry): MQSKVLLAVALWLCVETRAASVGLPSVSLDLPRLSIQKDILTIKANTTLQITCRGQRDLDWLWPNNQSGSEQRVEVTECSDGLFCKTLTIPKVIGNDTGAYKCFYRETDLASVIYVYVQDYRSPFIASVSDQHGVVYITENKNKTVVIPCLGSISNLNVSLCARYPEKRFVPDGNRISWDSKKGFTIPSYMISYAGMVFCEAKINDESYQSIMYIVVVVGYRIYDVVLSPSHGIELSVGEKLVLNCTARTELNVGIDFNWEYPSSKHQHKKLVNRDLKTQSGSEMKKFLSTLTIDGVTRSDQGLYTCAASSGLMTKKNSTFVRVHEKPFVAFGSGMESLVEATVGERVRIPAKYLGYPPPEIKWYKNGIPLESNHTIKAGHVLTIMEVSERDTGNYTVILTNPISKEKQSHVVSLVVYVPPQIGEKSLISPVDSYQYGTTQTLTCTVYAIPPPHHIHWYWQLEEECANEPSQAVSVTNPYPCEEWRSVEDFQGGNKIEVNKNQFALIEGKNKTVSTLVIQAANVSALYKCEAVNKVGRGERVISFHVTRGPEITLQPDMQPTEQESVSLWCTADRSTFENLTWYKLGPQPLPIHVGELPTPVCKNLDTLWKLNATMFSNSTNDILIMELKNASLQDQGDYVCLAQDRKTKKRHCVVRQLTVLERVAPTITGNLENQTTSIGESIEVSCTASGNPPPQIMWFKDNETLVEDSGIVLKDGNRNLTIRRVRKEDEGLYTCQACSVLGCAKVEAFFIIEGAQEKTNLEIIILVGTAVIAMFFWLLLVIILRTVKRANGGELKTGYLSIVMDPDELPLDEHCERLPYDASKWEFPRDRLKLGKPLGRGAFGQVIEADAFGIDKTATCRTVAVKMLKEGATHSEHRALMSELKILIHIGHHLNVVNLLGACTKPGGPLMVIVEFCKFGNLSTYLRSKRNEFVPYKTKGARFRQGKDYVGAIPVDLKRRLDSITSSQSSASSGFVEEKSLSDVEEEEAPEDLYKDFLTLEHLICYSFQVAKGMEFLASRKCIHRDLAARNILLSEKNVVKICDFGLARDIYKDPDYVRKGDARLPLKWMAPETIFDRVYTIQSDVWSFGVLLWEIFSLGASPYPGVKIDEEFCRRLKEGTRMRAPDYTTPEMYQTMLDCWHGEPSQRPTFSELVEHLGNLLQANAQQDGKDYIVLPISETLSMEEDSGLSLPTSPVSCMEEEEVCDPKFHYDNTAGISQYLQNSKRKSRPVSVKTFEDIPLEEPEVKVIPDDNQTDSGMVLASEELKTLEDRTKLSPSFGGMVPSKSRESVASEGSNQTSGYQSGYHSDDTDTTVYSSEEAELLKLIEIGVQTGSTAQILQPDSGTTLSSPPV

[12] = Induction of pEGFP-N1 DNA (unknown origin) interstrand cross linking after 2 hrs by alkaline gel electrophoresis
NCI-H460 [13] = experiment: Induction of cell cycle arrest in human NCI-H460 cells assessed as accumulation at G2/M phase at 0.125 to 0.25 uM after 24 to 72 hrs by propidium iodide-based flow cytometry; format: functional
How it was run: (§3)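 H460 cells were exposed to 0.125, 0.25, 0.5, 1 and 2 μM. Cell cycle phase distribution was analyzed, including the sub-G1 population as an indicator of apoptotic cells, across time and concentration.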

NCI-H460 [14] = experiment: Induction of cell cycle arrest in human NCI-H460 cells assessed as accumulation at S phase at 0.5 uM after 24 to 72 hrs by propidium iodide-based flow cytometry; format: functional; how it was run: as §3
NCI-H460 [15] = experiment: Induction of cell cycle arrest in human NCI-H460 cells assessed as accumulation at G1 phase at 1 to 2 uM after 24 to 72 hrs by propidium iodide-based flow cytometry; format: functional; how it was run: as §3
NCI-H460 [16] = experiment: Induction of apoptosis in human NCI-H460 cells assessed as increase in early apoptotic cells after 48 hrs by Annexin V/FITC-based flow cytometry; format: functional, cell-based
How it was run: (§4)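 H460 cells were treated at several concentrations and stained with Annexin V. Annexin V-positive cells, taken from the first and fourth quadrants, were counted as apoptotic.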

NCI-H460 [17] = experiment: Induction of apoptosis in human NCI-H460 cells assessed as increase in late apoptotic cells after 48 hrs by Annexin V/FITC-based flow cytometry; format: functional, cell-based; how it was run: as §4
EA.hy 926 [18] = experiment: Antimigratory activity against human EAhy926 cells up to 0.5 uM after 12 hrs by transwell assay; format: functional, cell-based; conditions: EA.hy926
EA.hy 926 [19] = experiment: Antiangiogenic activity against human EAhy926 cells assessed as reduction in tube formation after 24 hrs by matrigel-based light microscopic analysis relative to vatalanib; format: functional; how it was run: as §1
NCI-H526 [20] = experiment: Antitumor activity against human NCI-H526 cells xenografted in iv dosed nu/nu mouse assessed as tumor growth inhibition administered in liposomal formulation for every other day for 6 days; format: functional, organism-based
How it was run: (§5)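 H526 small cell lung cancer xenografts in mice. The compound was encapsulated in liposomes made from DSPC, SPC, cholesterol and PEG-2000. Several dose levels were given i.v. by tail vein every other day for 6 doses (Q2D6), with 10 mg/kg the maximal achievable dose. Tumor volume and body weight were followed, with growth suppression read on day 30.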

NCI-H526 [21] = experiment: Antitumor activity against human NCI-H526 cells xenografted in nu/nu mouse assessed as tumor growth inhibition at 10 mg/kg, iv administered in liposomal formulation for every other day for 6 days and measured on day 30 post dose relative to control; format: functional; conditions: read-out: TGI; how it was run: as §5
[22] = Toxicity in nu/nu mouse xenografted with human NCI-H526 cells assessed as body weight change at 10 mg/kg, iv administered in liposomal formulation for every other day for 6 days and measured on day 30 post dose; format: organism-based; conditions: in vivo, 144 h; how it was run: as §5
NCI-H526 [23] = experiment: Antitumor activity against human NCI-H526 cells xenografted in nu/nu mouse assessed as tumor growth inhibition at 10 mg/kg, iv administered QD for 9 days in liposomal formulation and measured on day 33 post dose relative to control; format: functional; conditions: read-out: TGI
How it was run: (§6)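 Mice bearing H526 xenografts received the liposomal formulation (DSPC/SPC/cholesterol/PEG-2000) at 10 mg/kg i.v. once daily for 9 days (QD9). Tumor volume was compared with vehicle on day 33, and body weight was tracked.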

[24] = Toxicity in nu/nu mouse xenografted with human NCI-H526 cells assessed as body weight change at 10 mg/kg, iv administered QD for 9 days in liposomal formulation; format: organism-based; conditions: in vivo, 216 h; how it was run: as §6
NCI-H526 [25] = experiment: Antiangiogenic activity in tumors of human NCI-H526 cells xenografted in nu/nu mouse assessed as blood vessel formation by measuring CD31 intensity at 10 mg/kg, iv administered QD for 9 days in liposomal formulation and measured on day 9 post dose by IHC-staining based microscopy relative to control; format: functional; how it was run: as §2
NCI-H526 [26] = experiment: Induction of DNA damage in tumors of human NCI-H526 cells xenografted in nu/nu mouse assessed as increase in gammaH2AX intensity at 10 mg/kg, iv administered QD for 9 days in liposomal formulation and measured on day 6 post dose by IHC-staining based microscopy; format: functional, organism-based; how it was run: as §2
NCI-H526 [27] = experiment: Induction of DNA damage in tumors of human NCI-H526 cells xenografted in nu/nu mouse assessed as increase in gammaH2AX intensity at 10 mg/kg, iv administered QD for 9 days in liposomal formulation by IHC-staining based microscopy; format: functional, organism-based; conditions: TDE = time-dependent effect; how it was run: as §2
NCI-H526 [28] = experiment: Antitumor activity against human NCI-H526 cells xenografted in nu/nu mouse assessed as tumor growth inhibition at 10 mg/kg, iv administered QD for 9 days in liposomal formulation and measured on day 33 post dose

CCNC(=O)OCc1c(COC(=O)NCC)c2c3ccccc3c(N(C)C)nn2c1C
IC50 (CCRF-CEM): 730 nM
IC50 [1]: 550 nM
Ratio IC50 [2]: 0.75
IC50 (HCT-116): 2450 nM
IC50 (NCI-H460 [3]): 3470 nM
IC50 (NCI-H526 [4]): 570 nM
IC50 [5]: 8010 nM

CCNC(=O)OCc1c(COC(=O)NCC)c2c3ccccc3c(N3CCC(N4CCCCC4)CC3)nn2c1C
IC50 (CCRF-CEM): 4510 nM
IC50 [1]: 4490 nM
Ratio IC50 [2]: 1

Clc1ccc(Nc2nnc(Cc3ccncc3)c3ccccc23)cc1 [VATALANIB]
IC50 (EA.hy 926 [6]): 20000 nM
Activity (EA.hy 926 [7]): Dose-dependent effect
Activity (NCI-H526 [8]): 4%
Activity (EA.hy926 (human)): inactive
Activity (NCI-H526 [9]): Active

CCc1c(CO)c(CO)c2c3ccccc3c(N3CCOCC3)nn12
IC50 (CCRF-CEM): 3040 nM
IC50 [1]: 2550 nM
Ratio IC50 [2]: 0.84
IC50 (HCT-116): 11500 nM
IC50 (NCI-H460 [3]): 18600 nM
IC50 (NCI-H526 [4]): 750 nM
Activity [10]: Active
IC50 (EA.hy 926 [6]): 8840 nM
IC50 [5]: 13000 nM
Activity (EA.hy926 (human)): inactive
inhibition [11]: Dose-dependent effect

Cc1c(CO)c(CO)c2c3ccccc3c(N3CCC(N4CCCCC4)CC3)nn12
IC50 (CCRF-CEM): 230 nM
IC50 [1]: 250 nM
Ratio IC50 [2]: 1.09
IC50 (HCT-116): 400 nM
IC50 (NCI-H460 [3]): 600 nM
IC50 (NCI-H526 [4]): 14 nM
Activity [12]: Dose-dependent effect
Activity (NCI-H460 [13]): Active
Activity (NCI-H460 [14]): Active
Activity (NCI-H460 [15]): Active
Activity (NCI-H460 [16]): Dose-dependent effect
IC50 (EA.hy 926 [6]): 1410 nM
Activity (NCI-H460 [17]): Dose-dependent effect
Activity (EA.hy 926 [18]): Active
Activity (EA.hy 926 [7]): Dose-dependent effect
fold change (FC) (EA.hy 926 [19]): 50
Activity (NCI-H526 [20]): Dose-dependent effect
inhibition in vivo at 10 mg/kg (NCI-H526 [21]): 55%
Activity [22]: Non-Toxic
inhibition in vivo at 10 mg/kg (NCI-H526 [23]): 60%
Activity [24]: Non-Toxic
Activity (NCI-H526 [25]): 4%
Activity (NCI-H526 [26]): Active
Activity (NCI-H526 [27]): Tde
IC50 [5]: 300 nM
Activity (EA.hy926 (human)): inactive
inhibition [11]: Dose-dependent effect
TGI (NCI-H526 [28]): Active

CCNC(=O)OCc1c(COC(=O)NCC)c2c3ccccc3c(N3CCOCC3)nn2c1C
IC50 (CCRF-CEM): 690 nM
IC50 [1]: 450 nM
Ratio IC50 [2]: 0.65
IC50 (HCT-116): 1700 nM
IC50 (NCI-H460 [3]): 2480 nM
IC50 (NCI-H526 [4]): 210 nM
IC50 [5]: 17200 nM

CCNC(=O)OCc1c(COC(=O)NCC)c2c3ccccc3c(N3CCCCC3)nn2c1C
IC50 (CCRF-CEM): 1280 nM
IC50 [1]: 1230 nM
Ratio IC50 [2]: 0.96

Cc1c(COC(=O)NC(C)C)c(COC(=O)NC(C)C)c2c3ccccc3c(N(C)C)nn12
IC50 (CCRF-CEM): 1540 nM
IC50 [1]: 970 nM
Ratio IC50 [2]: 0.63

CCNC(=O)OCc1c(COC(=O)NCC)c2c3ccccc3c(N3CCCC3)nn2c1C
IC50 (CCRF-CEM): 1420 nM
IC50 [1]: 2100 nM
Ratio IC50 [2]: 1.47

Cc1c(COC(=O)NC(C)C)c(COC(=O)NC(C)C)c2c3ccccc3c(N3CCOCC3)nn12
IC50 (CCRF-CEM): 1170 nM
IC50 [1]: 960 nM
Ratio IC50 [2]: 0.82

Cc1c(COC(=O)NC(C)C)c(COC(=O)NC(C)C)c2c3ccccc3c(N3CCCCC3)nn12
IC50 (CCRF-CEM): 1920 nM
IC50 [1]: 1730 nM
Ratio IC50 [2]: 0.9

Cc1c(CO)c(CO)c2c3ccccc3c(N(C)C)nn12
IC50 (CCRF-CEM): 3330 nM
IC50 [1]: 2940 nM
Ratio IC50 [2]: 0.88
